These results are taken from ChEMBL document CHEMBL1150340, “Synthesis of 5'-functionalized nucleosides: S-Adenosylhomocysteine analogues with the carbon-5' and sulfur atoms replaced by a vinyl or halovinyl unit” (Bioorg Med Chem, 2008).

Test [1] addresses Adenosylhomocysteinase (Homo sapiens) (UniProt P23526). Nature of the test: Inhibition of human S-adenosyl-L-homocysteine hydrolase at 281 uM after 0.5 hrs. Put shortly: (§1)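 Human AdoHcy hydrolase (204 nM) was preincubated with inhibitor in buffer A (50 mM, pH 7.2, 1 mM EDTA) at 22 °C, for 0.5 h or 4 h. Residual activity was then read in the synthetic direction: an aliquot was diluted into buffer A with 0.5 mM Ado and 0.5 mM Hcy, held 12 min at 37 °C, and stopped with HClO₄. Duplicates were averaged.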

For test [2] the target is unchanged. Nature of the test: Inhibition of human S-adenosyl-L-homocysteine hydrolase at 281 uM after 4 hrs. The gist of the method: as §1
For test [3] the target is unchanged. As to the kind of experiment: Inhibition of human S-adenosyl-L-homocysteine hydrolase after 20 mins.

Chain of Adenosylhomocysteinase (Homo sapiens) (P23526 2-432 limits assumed): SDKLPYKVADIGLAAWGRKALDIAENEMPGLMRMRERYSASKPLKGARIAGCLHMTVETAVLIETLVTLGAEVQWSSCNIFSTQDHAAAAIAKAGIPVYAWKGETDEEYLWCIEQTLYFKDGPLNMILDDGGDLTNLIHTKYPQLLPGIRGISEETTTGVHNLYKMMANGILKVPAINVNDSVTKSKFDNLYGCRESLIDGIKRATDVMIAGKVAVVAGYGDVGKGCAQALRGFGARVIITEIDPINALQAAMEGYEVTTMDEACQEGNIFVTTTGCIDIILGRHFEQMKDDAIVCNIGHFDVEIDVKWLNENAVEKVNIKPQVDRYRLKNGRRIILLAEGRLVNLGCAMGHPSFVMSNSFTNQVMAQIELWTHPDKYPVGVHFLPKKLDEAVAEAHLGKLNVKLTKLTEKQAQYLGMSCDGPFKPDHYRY

Consider `CCOC(=O)CCC/C(F)=C\[C@H]1O[C@@H](n2cnc3c(N)ncnc32)[C@H](O)[C@@H]1O`, for which the inhibition in test [1] was found to be 14.1%.

On to `Nc1ncnc2c1ncn2[C@@H]1O[C@H](/C=C(/F)CCCC(=O)O)[C@@H](O)[C@H]1O`, for which the values for the inhibition in test [2] and in test [1] were 35.2% and 15.2%, respectively.

On to `CCOC(=O)/C=C/C=C\[C@H]1O[C@@H](n2cnc3c(N)ncnc32)[C@H](O)[C@@H]1O`, for which the inhibition in test [3] was found to be 98.2%.

As to `CCOC(=O)CCC/C=C/[C@H]1O[C@@H](n2cnc3c(N)ncnc32)[C@H](O)[C@@H]1O`, the inhibition in test [1] was determined as 81%.

In the case of `Nc1ncnc2c1ncn2[C@@H]1O[C@H](/C=C/CCCC(=O)O)[C@@H](O)[C@H]1O`, the figures for the inhibition in test [2] and in test [1] were 92.4% and 28.5%, respectively.

Turning to `Nc1ncnc2c1ncn2[C@@H]1O[C@H](/C=C\CCC(=O)O)[C@@H](O)[C@H]1O`, the inhibition in test [2] was determined as 95.5%; in test [1], 50.5%.

As for `COC(=O)CC/C=C\[C@H]1O[C@@H](n2cnc3c(N)ncnc32)[C@H](O)[C@@H]1O`, the inhibition in test [1] was 68.1%.

As to `CCOC(=O)/C=C/C=C/[C@H]1O[C@@H](n2cnc3c(N)ncnc32)[C@H](O)[C@@H]1O`, the inhibition in test [3] is 96.4%.

One may read the inhibition as the change of the read-out against control, counted positive when it falls. Low readings indicate a response near the control, high ones a response far below the control.
